Measured values from ChEMBL document CHEMBL1126171, “Synthesis of 2-(p-chlorobenzyl)-3-aryl-6-methoxybenzofurans as selective ligands for antiestrogen-binding sites. Effects on cell proliferation and cholesterol synthesis” (J Med Chem, 1992).
pIC50: −log10 of the molar value. One block for each compound: values may come before it.

Experiments:
[1] = biological target: T1, Anti-estrogen binding site (AEBS) (Homo sapiens) (UniProt Q15125+Q9UBM7); assay: Relative binding affinity(RBA) against AEBS (Antiestrogen binding site) in N1-S1 cells; format: functional, cell-based; settings: Rattus norvegicus
[2] = biological target: Estrogen receptor (Homo sapiens) (UniProt Q92731+P03372); assay: Relative binding affinity(RBA) against Estrogen receptor using MCF-7 cells; format: cell-based; settings: MCF7
In short: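 Competition for ER in MCF7 whole cells suspended in phosphate-buffered saline, 3 × 10^7 cells per duplicate aliquot. Incubated with 5 nM [3H]estradiol with or without 100-fold molar excess of competitor or diethylstilbestrol, then washed and counted as for the AEBS assay. Bound label reported as % of no-competitor control. Mean ± SEM of two experiments.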

[3] = biological target: T1, Anti-estrogen binding site (AEBS) (Homo sapiens); assay: Relative binding affinity (RBA) against AEBS (Antiestrogen binding site) in rat liver; format: functional, tissue-based; settings: target entry is the homologue from another species
[4] = biological target: T1, Anti-estrogen binding site (AEBS) (Homo sapiens); assay: Relative binding affinity(RBA) against AEBS (Antiestrogen binding site) in N1-S1 cells
[5] = biological target: T1, Anti-estrogen binding site (AEBS) (Homo sapiens); assay: Relative binding affinity(RBA) against AEBS (Antiestrogen binding site) in rat liver; format: functional, tissue-based; settings: target entry is the homologue from another species
[6] = test system: EL4; assay: Inhibition of [3H]thymidine incorporation into EL4 cell proliferation; format: functional, cell-based; settings: Mus musculus, EL4, 48 h
In short: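 Treated 48 h with compound; DNA synthesis measured by [3H]thymidine incorporation, cells harvested onto filters and counted. Mean ± SEM of two experiments.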

[7] = biological target: T1, Anti-estrogen binding site (AEBS) (Homo sapiens); assay: Displacement of [3H]tamoxifen from AEBS of EL4 cells; format: functional, cell-based; settings: Mus musculus
[8] = biological target: T1, Anti-estrogen binding site (AEBS) (Homo sapiens); assay: Effect on cholesterol biosynthesis in EL4 cells, 5 hr incubation with 0.25 mM [3H]acetate; format: functional, cell-based; settings: Mus musculus
In short: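 EL4 cells at 20 × 10^6 cells/mL in lipoprotein-poor RPMI given 0.25 mM [3H]acetate for 5 h, without or with compound (10^-6 M or 10^-4 M depending on compound); triplicates in two experiments. KOH/ethanol saponification at 95 °C with [14C]cholesterol recovery standard; petroleum ether extraction. Label in cholesterol as % of total cellular incorporation; % inhibition versus control; Student's t test.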

[9] = test system: MCF7S; assay: (§1) Inhibition of [3H]thymidine incorporation into MCF-7 cells; format: functional, cell-based; settings: Homo sapiens
In short: (§2)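 After 24 h, compound (final […], diluted from 1 mM ethanolic stock; solvent controls) and [3H]thymidine (37 kBq/well) added. Incubated 48 h, then trypsinized, harvested and counted. Mean ± SEM of two experiments.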

[10] = Percent of cell viability by trypan blue exclusion; format: functional
In short: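 Viability of EL4 cells in the [3H]acetate cholesterol-synthesis incubations (20 × 10^6 cells/mL; 5 h or 48 h with compound at 10^-7 to 10^-4 M), estimated by trypan blue exclusion.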

[11] = biological target: T1, Anti-estrogen binding site (AEBS) (Homo sapiens); assay: Relative binding affinity(RBA) against AEBS (Antiestrogen binding site) using EL-4 cells; format: functional, cell-based; settings: Mus musculus
[12] = biological target: T1, Anti-estrogen binding site (AEBS) (Homo sapiens); assay: Effect on cholesterol biosynthesis in EL4 cells, 48 hr incubation with 0.25 mM [3H]acetate; format: functional, cell-based; settings: Mus musculus
In short: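 EL4 cells at 20 × 10^6 cells/mL in lipoprotein-poor RPMI, incubated 48 h with 0.25 mM [3H]acetate ± 10^-7 M compound, in triplicate, two experiments. Stopped with KOH/ethanol, [14C]cholesterol added for recovery, saponified 95 °C 90 min. Nonsaponifiable lipids extracted in petroleum ether. Result as % of total incorporated label found in cholesterol; inhibition versus control; Student's t test.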

[13] = test system: MCF7S; assay: as §1; format: functional, cell-based; settings: Homo sapiens; remark: listed apart in the source
In short: as §2, with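 “MCF7 cells in Hepes-buffered RPMI 1640 with 5% newborn calf serum, seeded 4500 per well. After” for “After”, “counted. […]” for “counted.”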

[14] = biological target: T1, Anti-estrogen binding site (AEBS) (Homo sapiens); assay: Relative binding affinity(RBA) against AEBS (Antiestrogen binding site) in guinea pig uterus; format: functional, tissue-based; settings: Cavia porcellus, target entry is the homologue from another species
[15] = biological target: T1, Anti-estrogen binding site (AEBS) (Homo sapiens); assay: Relative binding affinity(RBA) against AEBS (Antiestrogen binding site) in chicken liver; settings: Gallus gallus; target entry is the homologue from another species
[16] = biological target: T1, Anti-estrogen binding site (AEBS) (Homo sapiens); assay: Relative binding affinity (RBA) against AEBS (Antiestrogen binding site) using N1-S1 cells; format: functional, cell-based; settings: Rattus norvegicus
[17] = biological target: T1, Anti-estrogen binding site (AEBS) (Homo sapiens); assay: Relative binding affinity(RBA) against AEBS (Antiestrogen binding site) using N1-S1 cells; format: functional, cell-based; settings: Rattus norvegicus
[18] = biological target: T1, Anti-estrogen binding site (AEBS) (Homo sapiens); assay: Relative binding affinity(RBA) against AEBS (Antiestrogen binding site) in MCF-7 cells; settings: target entry is the homologue from another species

SMILES: CCN(CC)CCOc1ccc(C2=C(c3ccc(F)cc3)COc3cc(OC)ccc32)cc1
- relative binding affinity (RBA) [1]: 106
- relative binding affinity (RBA) [2]: < 1

SMILES: CC/C(=C(\c1ccccc1)c1ccc(OCCN(CC)CC)cc1)c1ccccc1
- relative binding affinity (RBA) [3]: 21
- relative binding affinity (RBA) [4]: 46

SMILES: COc1ccc2c(-c3ccc(OCCN4CCOCC4)cc3)c(Cc3ccc(Cl)cc3)oc2c1.Cl
- pIC50 [6]: 6.47
- relative binding affinity (RBA) [7]: 1830
- Activity [8]: 0.11% [middle of 6 runs]
- pIC50 [9]: 5.19
- Cell viability [10]: 79%

SMILES: Oc1cccc(C(=C2CCCCC2)c2cccc(OCCN3CCCCC3)c2)c1
- relative binding affinity (RBA) [5]: 10

SMILES: CC/C(=C(\c1ccccc1)c1ccc(OCCN2CCOCC2)cc1)c1ccccc1
- relative binding affinity (RBA) [5]: 1170

SMILES: CC/C(=C(\c1ccccc1)c1ccc(OCCN2CCCC2)cc1)c1ccccc1
- relative binding affinity (RBA) [5]: 434

SMILES: Oc1cccc(C(=C2CCCCC2)c2cccc(OCCN3CCOCC3)c2)c1
- relative binding affinity (RBA) [5]: 25

SMILES: C=CC(C(=O)OCCN(CC)CC)(c1ccccc1)c1ccccc1
- relative binding affinity (RBA) [3]: 10

SMILES: CCCC(C(=O)OCCN(CC)CC)(c1ccccc1)c1ccccc1
- relative binding affinity (RBA) [3]: 12

SMILES: CCN(CC)CCOC(=O)C(CC(C)C)(c1ccccc1)c1ccccc1
- relative binding affinity (RBA) [3]: 5

SMILES: CCN(CC)CCOc1cccc(C(=C2CCCCC2)c2cccc(O)c2)c1
- relative binding affinity (RBA) [5]: 6

SMILES: CCN(CC)CCOc1ccc(C(C)(C)C)cc1
- relative binding affinity (RBA) [5]: 0.08

SMILES: CCN(CC)CCOc1ccc(Cc2ccccc2)cc1
- relative binding affinity (RBA) [3]: 0.06

SMILES: CN(C)CCOc1ccc(C2Oc3ccccc3C=C2c2ccccc2)cc1 (stereo not drawn)
- relative binding affinity (RBA) [5]: 98

SMILES: COc1ccc2c(-c3ccc(OCCN(C)C)cc3)c(Cc3ccc(Cl)cc3)oc2c1
- pIC50 [6]: 6.02
- relative binding affinity (RBA) [7]: 391
- pIC50 [9]: 5.30

SMILES: CC/C(=C(\c1ccccc1)c1ccc(OCCN2CCN(C)CC2)cc1)c1ccccc1
- relative binding affinity (RBA) [5]: 540

SMILES: O=C(c1ccc(OCCN2CCCC2)cc1)c1c(-c2ccc(O)cc2)sc2cc(O)ccc12
- relative binding affinity (RBA) [2]: 115
- relative binding affinity (RBA) [18]: 19

SMILES: CN(C)CCOc1cccc(C(=C2CCCCC2)c2cccc(O)c2)c1
- relative binding affinity (RBA) [5]: 17

More lines, main results first:

- relative binding affinity (RBA) [5]: 225
SMILES: C1=C(c2ccccc2)C(c2ccc(OCCN3CCCCC3)cc2)Oc2ccccc21 (stereo not drawn)

- relative binding affinity (RBA) [5]: 46
SMILES: COc1ccc2c(c1)OC(C)(C)[C@@H](c1ccccc1)[C@H]2c1ccc(OCCN2CCCC2)cc1

- relative binding affinity (RBA) [11]: 557
- relative binding affinity (RBA) [2]: < 1
SMILES: COc1ccc2c(c1)OCC(c1ccccc1)=C2c1ccc(OCCN2CCCC2)cc1

- relative binding affinity (RBA) [7]: 268
- Activity [12]: 0.32% [middle of 5 runs]
- Activity [8]: 0.12% [middle of 6 runs]
- pIC50 [13]: 5.64
SMILES: COc1ccc2c(-c3ccc(OCCN4CCCC4)cc3)c(Cc3ccc(Cl)cc3)oc2c1.Cl
- pIC50 [6]: 6.32
- Cell viability [10]: 91%

- relative binding affinity (RBA) [14]: 124
- relative binding affinity (RBA) [5]: 90
- relative binding affinity (RBA) [15]: 183
SMILES: COc1ccc2c(c1)CCC(c1ccccc1)=C2c1ccc(OCCN2CCCC2)cc1

- relative binding affinity (RBA) [5]: 134
SMILES: C1=C(c2ccccc2)C(c2ccc(OCCN3CCCC3)cc2)Oc2ccccc21 (stereo not drawn)

- relative binding affinity (RBA) [11]: 257
- relative binding affinity (RBA) [2]: < 1
SMILES: COc1ccc2c(c1)OCC(c1ccc(Cl)cc1)=C2c1ccc(OCCN2CCCC2)cc1

- relative binding affinity (RBA) [5]: 19
SMILES: COc1ccc2c(c1)OC(C)(C)[C@H](c1ccccc1)[C@H]2c1ccc(OCCN2CCCC2)cc1

- relative binding affinity (RBA) [11]: 169
- relative binding affinity (RBA) [2]: < 1
SMILES: COc1ccc2c(c1)OCC(c1ccc(Br)cc1)=C2c1ccc(OCCN2CCCC2)cc1

- relative binding affinity (RBA) [16]: 176
- relative binding affinity (RBA) [2]: < 1
SMILES: COc1ccc2c(c1)OCC(c1ccc(F)cc1)=C2c1ccc(OCCN2CCCC2)cc1

- relative binding affinity (RBA) [16]: 161
- relative binding affinity (RBA) [2]: < 1
SMILES: COc1ccc2c(c1)OCC(c1ccc(F)cc1)=C2c1ccc(OCCN2CCCCC2)cc1

- relative binding affinity (RBA) [17]: 68
- relative binding affinity (RBA) [2]: < 1
SMILES: COc1ccc2c(c1)OCC(c1ccc(F)cc1)=C2c1ccc(OCCN2CCOCC2)cc1

- relative binding affinity (RBA) [5]: 23
SMILES: COc1ccc2c(-c3ccc(OCCN4CCCC4)cc3)c(-c3ccccc3)oc2c1
